Source: PubChem BioAssay
Shown are actives, neighbours in structure and some others; about 3.8% of the full set was active somewhere.
SIRT5 block: sirtuin-5 (human) deacylase inhibition | 330,000 compounds, 1.1% hits | Purified SirT5, succinyl-peptide AMC, trypsin-coupled fluorescence | inhibition, % at 15 µM | Q9NXA8; in the data active means inhibition above about 15%; inconclusive means no clear call, values can overlap the other calls
Target sequence (Q9NXA8 whole entry, looked up): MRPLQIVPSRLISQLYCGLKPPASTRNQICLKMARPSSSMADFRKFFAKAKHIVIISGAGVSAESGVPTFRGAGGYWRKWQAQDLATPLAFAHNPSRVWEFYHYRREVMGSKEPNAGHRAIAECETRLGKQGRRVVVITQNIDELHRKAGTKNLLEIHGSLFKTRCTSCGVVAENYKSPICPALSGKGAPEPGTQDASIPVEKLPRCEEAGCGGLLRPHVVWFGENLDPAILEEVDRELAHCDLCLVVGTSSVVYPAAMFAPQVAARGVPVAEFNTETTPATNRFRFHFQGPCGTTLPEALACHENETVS
ARNT TACC3 PPI: ARNT/TACC3 interaction disruption; Q9Y6A5; AlphaScreen His-ARNT PAS-B/GST-TACC3 binding, luminescence; TACC3 fragment carries E629A point mutation; inhibition, % at 9.99 µM; 390,000 compounds, 0.66% hits; AID 623870;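 active means mean inhibition of replicates at least 50% and at least half of replicates each reaching 50%; inconclusive means half or more replicates reach 50% but mean below 50%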
DENV2 CPE: inhibitors of DENV2 cytopathic effect; DENV2-infected cells, cytopathic effect rescue, plate reader; CPE inhibition, % at 9.99 µM; 350,000 compounds, 1.7% hits; AID 651640; in the data active means CPE inhibition above about 20%, passing the limit was not always enough; inconclusive means no clear call, values can overlap the other calls; tested in BHK-21 cells
FGF22 binding: binders of recombinant human FGF22 by thermal shift | 340,000 compounds, 1.5% hits | AID 651658 | SYPRO orange fluorescence; percent of sucrose octasulfate shift, DMSO zero | activity (Tm shift, normalised), % at 9.99 µM | Q9HCT0;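 active means mean Tm shift, scaled 0 neutral to 100 positive control, at about 1.3% or above, every replicate too, limit read from the data; inconclusive means no clear call, values can overlap the other calls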
Target sequence (Q9HCT0 whole entry, looked up): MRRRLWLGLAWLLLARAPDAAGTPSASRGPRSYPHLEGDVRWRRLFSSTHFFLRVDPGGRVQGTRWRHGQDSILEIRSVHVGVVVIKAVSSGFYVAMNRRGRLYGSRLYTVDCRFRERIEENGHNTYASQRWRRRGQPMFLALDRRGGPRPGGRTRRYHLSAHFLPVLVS
FN deposit inh: fibronectin deposition inhibition. AH1F fibroblasts, Alexa488-fibronectin deposition fluorescence, overnight. inhibition, % at 12.6 µM. 350,000 compounds, 0.086% hits. AID 743247;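 active means mean inhibition across replicates of 30% or more, regardless of how many single replicates reach that level; inconclusive means mean under 30% yet at least half of replicates reach 30%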
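material = AH1F fibroblast monolayer depositing Alexa488-labelled fibronectin into matrix | amount = 10000 AH1F cells/well | buffer or medium = DMEM plus 2% serum, read in PBS | incubation = 1 h cell adhesion before compound, then overnight fibronectin incubation | detection = fluorescence at 485 nm excitation, 525 nm emission | evaluation = percent inhibition as loss of matrix-bound fibronectin fluorescence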
XiGFP reactiv: reactivates the inactive X chromosome in mouse fibroblasts. activation, % at 7.58 µM. 360,000 compounds, 0.055% hits. AID 743238. XiGFP mouse fibroblasts, % GFP-positive cells imaging, 3 d; cells co-treated with 5-aza-dC sensitizer; scaled so ellipticine positive control = 100%;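 active means mean normalized replicate activation at least 10% and every replicate at or above 10%; inconclusive means only one of the two criteria met; inactive means mean below 10% and not all replicates reach 10%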
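Material: SV40-immortalized XiGFP fibroblast cells, line 68-5-11 | Buffer or medium: DMEM containing 5-aza-dC | Dosing: One concentration, pinned | Times: 3 d treatment, 15 min room-temperature fixation | Controls: Ellipticine 6 µM positive control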
Hits are given with their value; i = inactive; ? = inconclusive; nt = no result shown; ! = not active in a repeat.

SMILES	SIRT5 block	ARNT TACC3 PPI	DENV2 CPE	FGF22 binding	FN deposit inh	XiGFP reactiv
CC1(C)Cc2c(C#N)c(SCC(=O)c3ccccc3)nc(N3CCOCC3)c2CS1	nt	nt	nt	nt	48	nt
C[C@@H]1CN([C@@H](C)CO)C(=O)Cc2cc(NC(=O)Nc3ccccc3)ccc2O[C@@H]1CN(C)C(=O)NC1CCCCC1	i	i	?	i	i	i
C[C@H](CO)N1C[C@H](C)[C@H](CN(C)S(=O)(=O)c2cccs2)Oc2c(NC(=O)C3CC3)cccc2C1=O	i	i	i	i	nt	i
Cc1ccc(S(=O)(=O)Nc2ccc3c(c2)CC(=O)N([C@H](C)CO)C[C@@H](C)[C@@H](CN(C)C(=O)Nc2ccc(F)cc2)O3)cc1	i	i	25	i	nt	i
C[C@@H]1CN([C@@H](C)CO)S(=O)(=O)c2ccc(-c3ccncc3)cc2O[C@H]1CN(C)C(=O)CC1CC1	i	i	85.2	i	nt	i
COc1cc(C2NC(=O)NC(C)=C2C(=O)OC2CCCC(C)C2)cc(Br)c1O (centres undefined)	i	i	46	i	i	i
C[C@H]1CN([C@@H](C)CO)C(=O)c2cccc(NS(=O)(=O)c3ccccc3)c2O[C@@H]1CN(C)Cc1ccc2c(c1)OCO2	i	i	i	i	nt	i
CC(=O)Nc1cc2c(cc1Cl)-c1ccc(F)cc1C2O (centres undefined)	nt	i	i	44	i	i
CCCC(=O)Nc1ccc2c(c1)C(=O)N(C)[C@@H]1CC[C@H](CC(=O)NCc3ccccc3Cl)O[C@@H]1CO2	i	i	i	i	i	i
CC(C)(CNC(=O)c1cccc(S(=O)(=O)NCc2ccccc2)c1)N1CCOCC1	i	i	i	i	i	i
CCCNC(=O)C[C@H]1CC[C@@H]2[C@H](COC[C@@H](O)CN2C(=O)c2ccccn2)O1	i	i	88.9!	i	i	i
O=C(C[C@@H]1CC[C@H]2[C@@H](COC[C@@H](O)CN2C(=O)c2ccc(F)cc2)O1)Nc1nccs1	i	i	i	i	i	i
CCN(CC)S(=O)(=O)c1ccc(NC(=S)NC(=O)CC(C)C)cc1	33.1	i	i	i	i	i
COc1ccc(NC(=O)Nc2ccc3c(c2)C(=O)N([C@@H](C)CO)C[C@@H](C)[C@H](CN(C)Cc2ccccc2)OCCCC[C@@H](C)O3)cc1	i	i	i	i	i	i
O=C(C[C@H]1CC[C@@H](NC(=O)NC2CCCCC2)[C@H](CO)O1)NCc1ccc(F)cc1	i	i	i	i	i	i
O=C(C[C@@H]1CC[C@@H]2[C@H](COC[C@@H](O)CN2S(=O)(=O)c2ccc(Cl)cc2)O1)NCCN1CCCCC1	i	nt	i	i	i	i
C/C(=N\NC(=O)C1COc2ccccc2O1)c1ccccn1 (centres undefined)	nt	64	nt	nt	i	i
COCC(=O)Nc1ccc2c(c1)C(=O)N(C)C[C@@H](OC)[C@H](C)CN(C(=O)c1ccccn1)[C@H](C)CO2	i	i	i	i	i	i
O=C1[C@H](Cc2ccc(C(F)(F)F)cc2)CCn2cc(nn2)COC[C@@H]2CCCCN2C(=O)[C@H](Cc2ccc(C(F)(F)F)cc2)CCn2cc(nn2)COC[C@@H]2CCCCN12	nt	nt	nt	nt	i	i
COc1cccc(-c2cnc3c(NC(C)=O)cc(-c4ccc(OC)c(OC)c4)cn23)c1	nt	nt	i	i	i	i
CC1(C)C[C@H]2C3=CCC4[C@@]5(C)CC[C@H](O)[C@](C)(CO)C5CC[C@@]4(C)[C@]3(C)C[C@H]3O[C@@H]1[C@H](O)[C@]32CO (some centres undefined)	i	i	41	i	i	i
Cc1cc(=O)[nH]c(N2CCCNCC2)n1	i	i	nt	nt	nt	nt
C[C@@H]1CN([C@H](C)CO)C(=O)c2cc(NC(=O)C3CCCCC3)ccc2O[C@@H](C)CCCCO[C@@H]1CN(C)S(=O)(=O)c1ccccc1	i	i	i	nt	i	i
CC(C)C#Cc1ccc([C@H]2[C@H](CO)N3C(=O)CN(C(=O)Cc4cccnc4)C[C@@H]23)cc1	nt	nt	nt	nt	nt	i
O=c1ccn(Cc2ccccc2)c2ccccc12	36	i	i	i	i	i
SMILES	SIRT5 block	ARNT TACC3 PPI	DENV2 CPE	FGF22 binding	FN deposit inh	XiGFP reactiv
O=C(C[C@@H]1CC[C@H]2[C@@H](COC[C@@H](O)CN2Cc2cccc(C(F)(F)F)c2)O1)NCCc1ccccc1	i	i	25.7	i	i	i
Cc1ccc(/C=C/C(=O)N2CC(=O)Nc3ccccc32)o1	i	i	i	44	i	i
CS(=O)(=O)Nc1ccc2c(c1)[C@@H]1C[C@@H](CC(=O)NCc3ccccn3)O[C@@H](CO)[C@@H]1O2	i	i	i	i	nt	i
CCC(=O)Nc1ccc2c(c1)OC[C@H](C)N(Cc1ccccn1)C[C@@H](C)[C@H](OC)CN(C)C2=O	i	i	31.7	i	i	i
COc1ccc(S(=O)(=O)Nc2ccc3c(c2)C(=O)N([C@H](C)CO)C[C@H](C)[C@H](CN(C)S(=O)(=O)c2cccs2)OCCCC[C@H](C)O3)cc1	17.9	i	i	i	i	i
COc1ccc(CNC(=O)C[C@H]2C=C[C@@H](NC(=O)c3ccc4c(c3)OCO4)[C@H](CO)O2)cc1	i	i	?	i	i	i
O=C([C@@H]1[C@@H](CO)[C@@H]2Cn3c(ccc(C4=CCCC4)c3=O)[C@@H]2N1CC1CC1)N1CCCCC1	i	i	i	i	nt	i
Cc1ccc(/C=N/NC(=O)CNC(=O)c2cccc([N+](=O)[O-])c2C)o1	i	i	i	43	i	i
Cc1ccc(S(=O)(=O)N(C)C)cc1NC(=O)C(C)OC(=O)c1ccc2c(=O)n3c(nc2c1)CCC3 (centres undefined)	i	i	i	i	i	i
COc1ccc(S(=O)(=O)N(C)C[C@H]2Oc3ccc(NC(=O)C4CCCCC4)cc3CC(=O)N([C@H](C)CO)C[C@H]2C)cc1	i	i	22.0	i	nt	i
O=C(N[C@H]1CC[C@H](CCn2cc(-c3ccccn3)nn2)O[C@H]1CO)c1ccc(F)cc1	i	nt	i	i	nt	i
COc1ccc2c3c([nH]c2c1)[C@@H](CO)N(C(=O)CN1CCOCC1)CC31CCN(Cc2ccccc2)CC1	i	nt	i	i	nt	i
O=C(C[C@H]1C[C@H]2c3cc(NS(=O)(=O)c4ccc(F)cc4)ccc3O[C@H]2[C@H](CO)O1)NCc1ccc(-c2ccccc2)cc1	18	i	i	nt	i	i
CC(NCc1ccccc1O)c1ccccc1 (centres undefined)	i	i	i	43	i	i
C[C@]12c3[nH]c4ccc(Cl)cc4c3CCN1C(=O)[C@@H](CC(=O)NCc1ccco1)C[C@@H]2C(=O)N1CCCCC1	i	i	i	i	34.0	i
C[C@@H]1CN([C@@H](C)CO)C(=O)c2cccc(NC(=O)c3ccc(-c4nccs4)cc3)c2O[C@@H]1CN(C)Cc1ccc(C(F)(F)F)cc1	26	i	i	i	nt	i
N#C[C@@H]1[C@H](c2ccc(C#CC3CCCCC3)cc2)[C@H](CO)N1C(=O)Cc1ccccn1	i	i	nt	i	i	i
COc1ccc(CN(C)C[C@H]2Oc3ccc(NC(=O)NC4CCCCC4)cc3C(=O)N([C@H](C)CO)C[C@H]2C)cc1	i	i	i	i	nt	i
Cc1cccc(Oc2ccc(Cl)cc2N)c1	112.0	i	i	i	nt	i
CCN(Cc1ccccc1)C(=O)CSc1nncn1C	i	i	i	43	i	i
